Experimental data pooled from the literature.
AMY2: Pancreatic alpha-amylase (AMY2, Sus scrofa, UniProt P00690)
Hydroxyacylglutathione hydrolase, mitochondrial: Hydroxyacylglutathione hydrolase, mitochondrial (Homo sapiens, UniProt Q16775)
HSD11B2: 11-beta-hydroxysteroid dehydrogenase type 2 (HSD11B2, Homo sapiens, UniProt P80365)
SIRT2: NAD-dependent protein deacetylase sirtuin-2 (SIRT2, Homo sapiens, UniProt Q8IXJ6)
Maoa: Amine oxidase [flavin-containing] A (Maoa, Rattus norvegicus, UniProt P21396)

`CN(O)N=Nc1ccc(S(=O)(=O)Nc2nccs2)cc1` gave an inhibition of 78.9% (AMY2; enzyme activity, inhibitor; 300 µg/mL).
`c1ccc(CN(CCN(Cc2ccccn2)Cc2ccccn2)Cc2ccccn2)nc1` has an inhibition of 47.6% (Hydroxyacylglutathione hydrolase, mitochondrial; cell-free assay; 100 µM).
The inhibition of `Cc1ccc(N(O)N=Nc2ccc(S(=O)(=O)Nc3onc(C)c3C)cc2)cc1` is reported as 42.1% (AMY2; enzyme activity, inhibitor; 180 µg/mL).
With `CCC(C)(C)C(=O)O[C@H]1C[C@@H](C)C=C2C=C[C@H](C)[C@H](CC[C@@H]3C[C@@H](O)CC(=O)O3)[C@H]21` the inhibition was under 40% (HSD11B2; enzyme activity, inhibitor; 20 µM, lysate).
`O=C(O)CN1CCN(CC(=O)O)CCN(CC(=O)O)CC1` has an inhibition of 0.85% (Hydroxyacylglutathione hydrolase, mitochondrial; cell-free assay; 100 µM).
The inhibition of `CCCCNC(=S)NCCCC[C@H](NS(=O)(=O)c1cccc(F)c1)C(=O)N[C@@H](Cc1c[nH]c2ccccc12)C(=O)NC1CCC1` is reported as 32% (SIRT2; enzyme activity, inhibitor; 1 µM).
The inhibition of `Oc1cccc(Nc2nc(-c3ccc(F)cc3F)cs2)c1` is reported as 14.4% (Maoa; cell-free assay; 10 µM).
`CC(=S)NCCCC[C@H](NC(=O)OCc1ccccc1)C(=O)N[C@@H](Cc1c[nH]c2ccccc12)C(=O)N[C@@H](CCCNC(=N)N)C(N)=O` has an inhibition of 20% (SIRT2; enzyme activity, inhibitor; 1 µM).
`Cc1cccc(N(O)N=Nc2ccc(S(=O)(=O)Nc3onc(C)c3C)cc2)c1` gave an inhibition of 36.8% (AMY2; enzyme activity, inhibitor; 180 µg/mL).
For `COc1cc(C=CC(=O)CC(c2ccc([N+](=O)[O-])cc2)n2ccnc2)ccc1O` (centres unmarked), the inhibition was 87.6% (AMY2; enzyme activity, inhibitor, absorbance; 10 µg/mL).
With `CCCCCCCCCCCCNC(=O)CCCCC[C@H](NC(=O)OCc1ccccc1)C(=O)N[C@@H](Cc1c[nH]c2ccccc12)C(=O)NC(C)C` the inhibition was 29% (SIRT2; enzyme activity, inhibitor; 100 µM).
With `CCCCc1oc2ccccc2c1C(=O)c1cc(I)c(OCCN(CC)CC)c(I)c1` the inhibition was under 40% (HSD11B2; enzyme activity, inhibitor; 20 µM, lysate).
`COc1cc(C=CC(=O)CC(c2ccc(N(C)C)cc2)n2ccnc2)ccc1O` (centres unmarked) gave an inhibition of 58.2% (AMY2; enzyme activity, inhibitor, absorbance; 1.25 µg/mL).
The inhibition of `Cc1ccc(N(O)N=Nc2ccc(S(=O)(=O)Nc3cc(C)on3)cc2)cc1` is reported as 78.9% (AMY2; enzyme activity, inhibitor; 300 µg/mL).
`O=C(c1ccc(Cl)cc1)N(Cc1ccccc1)C1CCCCC1` gave an inhibition of 5.1% (Maoa; cell-free assay; 10 µM).
`CC/C(=N\NC(=O)NCc1cccc(O)c1)c1ccc(O)c(C)c1O` has an inhibition of -0.1% (Fibroblast growth factor receptor 3 (FGFR3, Homo sapiens, UniProt P22607, V555L); enzyme activity, inhibitor; 0.1 µM).
The inhibition of `CCOCCOCCOCCNC(=S)NCCCC[C@H](NS(C)(=O)=O)C(=O)N[C@H](C)C(=O)N[C@@H](CCCNC(=N)N)C(N)=O` is reported as 13% (SIRT2; enzyme activity, inhibitor; 100 µM).
For `COc1cc(C=Cc2cc(-c3ccc(N(C)C)cc3)nc(O)n2)ccc1O`, the inhibition was 50.3% (AMY2; enzyme activity, inhibitor, absorbance; 1.25 µg/mL).
With `CCN(c1cc(C#CCN2CCOCC2)cc(C(=O)NCc2c(C)cc(C)[nH]c2=O)c1C)[C@H]1CC[C@H](N(C)CCOC)CC1` the inhibition was 8% (N-lysine methyltransferase SMYD2 (SMYD2, Homo sapiens, UniProt Q9NRG4); enzyme activity, inhibitor; 1 µM).
For `O=C(NC1CCC1)[C@H](Cc1c[nH]c2ccccc12)NC(=O)[C@H](CCCCNC(=S)NCc1cc(O)no1)NS(=O)(=O)c1cccc(F)c1`, the inhibition was 13% (SIRT2; enzyme activity, inhibitor; 30 µM).
`COc1cc(C=Cc2cc(-c3ccccc3)nc(O)n2)ccc1O` has an inhibition of 66.3% (AMY2; enzyme activity, inhibitor, absorbance; 2.5 µg/mL).
With `CCCN(O)N=Nc1ccc(S(=O)(=O)Nc2cc(C)on2)cc1` the inhibition was 57.9% (AMY2; enzyme activity, inhibitor; 240 µg/mL).
For `CCOCCOCCNC(=S)NCCCC[C@H](NS(C)(=O)=O)C(=O)N[C@H](C)C(=O)N[C@@H](CCCNC(=N)N)C(N)=O`, the inhibition was 16% (SIRT2; enzyme activity, inhibitor; 100 µM).
With `C[C@H]1O[C@H](O[C@H]2[C@H](O)[C@@H](O)[C@@H](O[C@H]3[C@H](O)[C@@H](O)C(O)O[C@@H]3CO)O[C@@H]2CO)[C@H](O)[C@@H](O)[C@@H]1N[C@H]1C=C(CO)[C@@H](O)[C@H](O)[C@H]1O` (some centres unmarked) the inhibition was 32.1% (AMY2; enzyme activity, inhibitor; 30 µg/mL).
For `Cn1c(CNC(=S)NCCCC[C@H](NS(=O)(=O)c2cccc(F)c2)C(=O)N[C@@H](Cc2c[nH]c3ccccc23)C(=O)NC2CCC2)n[nH]c1=S`, the inhibition was 43% (SIRT2; enzyme activity, inhibitor; 30 µM).
With `CCN(O)N=Nc1ccc(S(=O)(=O)Nc2nccs2)cc1` the inhibition was 63.2% (AMY2; enzyme activity, inhibitor; 300 µg/mL).
The inhibition of `CC(=S)NCCCC[C@H](NC(=O)OCc1ccccc1)C(=O)N[C@@H](Cc1c[nH]c2ccccc12)C(=O)N[C@@H](CCCCN)C(N)=O` is reported as 36% (SIRT2; enzyme activity, inhibitor; 1 µM).
With `Cc1cc(NS(=O)(=O)c2ccc(N=NN(O)c3ccccc3)cc2)no1` the inhibition was 52.6% (AMY2; enzyme activity, inhibitor; 180 µg/mL).
The inhibition of `C=C(CC)C(=O)c1ccc(OCC(=O)O)c(Cl)c1Cl` is reported as under 40% (HSD11B2; enzyme activity, inhibitor; 20 µM, lysate).
